For experiment [1], the target named is T1, Sodium-dependent serotonin transporter (Rattus norvegicus, UniProt P31652). Description: Displacement of [3H]paroxetine from serotonin transporter (5-HT) of rat cerebral cortex. The experiment is classed as tissue-based. The method in brief: (§1)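 Male Sprague-Dawley rat (200-250 g) brain tissue, 1.5 mg original wet weight, in 50 mM Tris, 120 mM NaCl, 5 mM KCl, pH 7.4, with 0.2 nM [3H]paroxetine and 10 test concentrations, 90 min at room temperature. 1 µM citalopram defines nonspecific binding. GF/B filtration.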
T1 sequence (P31652 whole entry): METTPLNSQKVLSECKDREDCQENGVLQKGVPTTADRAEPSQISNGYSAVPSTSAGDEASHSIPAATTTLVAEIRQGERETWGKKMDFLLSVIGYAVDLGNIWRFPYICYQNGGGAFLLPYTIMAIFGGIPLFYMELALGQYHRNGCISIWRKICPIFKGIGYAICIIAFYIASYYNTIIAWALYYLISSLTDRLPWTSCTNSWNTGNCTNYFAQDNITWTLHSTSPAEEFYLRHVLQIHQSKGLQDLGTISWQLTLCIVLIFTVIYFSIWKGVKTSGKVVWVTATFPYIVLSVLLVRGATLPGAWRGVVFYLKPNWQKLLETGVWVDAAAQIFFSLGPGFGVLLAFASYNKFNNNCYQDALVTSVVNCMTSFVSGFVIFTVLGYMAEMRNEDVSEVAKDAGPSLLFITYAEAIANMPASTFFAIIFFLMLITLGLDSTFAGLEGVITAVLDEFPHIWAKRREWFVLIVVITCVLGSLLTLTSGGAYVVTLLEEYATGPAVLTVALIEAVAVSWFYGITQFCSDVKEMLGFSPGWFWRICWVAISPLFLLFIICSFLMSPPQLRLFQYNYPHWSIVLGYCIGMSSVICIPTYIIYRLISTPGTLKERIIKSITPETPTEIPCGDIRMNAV
On the technique in general: Displacement assays read how much labelled ligand stays bound in the presence of the test substance.

Experiment [2] has as its target Sodium-dependent dopamine transporter (Rattus norvegicus, UniProt P23977). In words: Inhibition of [3H]WIN-35428 binding to rat striatal dopamine transporter.
Experiment [3] has as its target T1, Sodium-dependent serotonin transporter. Description: Inhibition of [3H]paroxetine binding to rat cortex serotonin transporter. The method in brief: as §1
The target in experiment [4] is T2, Norepinephrine transporter (Rattus norvegicus, UniProt Q9WTR4). Description: Displacement of [3H]nisoxetine from norepinephrine transporter (NET) of rat cerebral cortex. It is filed as tissue-based. In outline: (§2)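 Male Sprague-Dawley rat (200-250 g) cerebral cortex, 8 mg per tube, in 50 mM Tris, 120 mM NaCl, 5 mM KCl, pH 7.4 at 4 °C, with [3H]nisoxetine and 10 test concentrations. 1 µM desipramine defines nonspecific binding. GF/B filtration, ice-cold washes.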
T2 sequence (Q9WTR4 whole entry): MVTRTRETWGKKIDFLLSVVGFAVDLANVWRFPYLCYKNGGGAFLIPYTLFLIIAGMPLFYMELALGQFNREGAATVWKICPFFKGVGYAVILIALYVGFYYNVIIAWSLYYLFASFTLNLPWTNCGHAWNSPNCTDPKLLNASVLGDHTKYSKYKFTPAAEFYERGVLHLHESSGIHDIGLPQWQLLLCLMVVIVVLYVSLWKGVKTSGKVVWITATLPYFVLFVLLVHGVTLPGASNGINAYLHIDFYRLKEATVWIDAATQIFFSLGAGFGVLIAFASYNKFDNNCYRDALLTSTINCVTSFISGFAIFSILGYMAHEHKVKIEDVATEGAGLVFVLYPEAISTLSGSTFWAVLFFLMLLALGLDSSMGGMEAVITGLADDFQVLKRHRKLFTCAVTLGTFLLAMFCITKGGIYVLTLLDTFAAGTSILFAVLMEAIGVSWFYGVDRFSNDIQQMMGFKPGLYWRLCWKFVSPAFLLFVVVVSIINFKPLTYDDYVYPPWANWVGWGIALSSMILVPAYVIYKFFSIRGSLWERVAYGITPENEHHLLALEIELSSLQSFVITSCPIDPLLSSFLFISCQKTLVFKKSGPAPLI

The target of experiment [5] is T2, Norepinephrine transporter. In words: Inhibition of [3H]nisoxetine binding to rat cerebral cortex norepinephrine transporter. The experiment is classed as tissue-based. In outline:
as §2

The record followed here is ChEMBL document CHEMBL1139532, “Synthesis and monoamine transporter binding properties of 3alpha-(substituted phenyl)nortropane-2beta-carboxylic acid methyl esters. Norepinephrine transporter selective compounds” (J Med Chem, 2005).

SMILES strings stand for the structures.

Chain of Sodium-dependent dopamine transporter (P23977 whole entry): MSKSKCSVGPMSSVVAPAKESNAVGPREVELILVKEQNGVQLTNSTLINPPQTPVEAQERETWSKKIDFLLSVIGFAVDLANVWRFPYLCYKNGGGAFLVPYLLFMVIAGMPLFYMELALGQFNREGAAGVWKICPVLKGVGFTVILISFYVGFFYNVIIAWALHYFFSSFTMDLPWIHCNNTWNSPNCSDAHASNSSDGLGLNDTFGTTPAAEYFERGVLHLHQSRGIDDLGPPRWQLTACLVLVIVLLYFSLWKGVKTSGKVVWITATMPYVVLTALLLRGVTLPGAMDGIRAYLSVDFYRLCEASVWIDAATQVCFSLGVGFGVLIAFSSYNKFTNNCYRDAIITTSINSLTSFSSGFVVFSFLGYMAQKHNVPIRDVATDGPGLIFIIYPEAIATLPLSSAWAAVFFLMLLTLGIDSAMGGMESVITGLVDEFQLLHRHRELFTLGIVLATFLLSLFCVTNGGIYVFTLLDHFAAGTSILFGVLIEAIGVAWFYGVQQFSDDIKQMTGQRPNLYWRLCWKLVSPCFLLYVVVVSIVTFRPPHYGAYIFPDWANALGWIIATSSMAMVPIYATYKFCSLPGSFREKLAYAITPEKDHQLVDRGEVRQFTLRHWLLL

By Ki is commonly meant a measure of affinity in units of concentration, obtained from inhibition or displacement. Lower therefore signals a stronger hold on the target. The IC50 is the point on the concentration scale where inhibition reaches its midpoint. The low end stands for greater potency, the high end for weaker potency. As for `COC(=O)C1C(c2ccc(F)c(C)c2)CC2CCC1N2C` (centres undefined), the Ki stood at 258 nM in experiment [1] and 74 nM in experiment [4]. The IC50 in experiment [2] was 13.7 nM; in experiment [3] it was 1160 nM; in experiment [5], 148 nM.
Regarding `COC(=O)C1C(c2ccc(C)c(F)c2)CC2CCC1N2C` (centres undefined), the values for the Ki in experiment [1] and in experiment [4] were 282 nM and 22.4 nM, respectively. For the same compound, the IC50 in experiment [2] worked out at 7.38 nM; in experiment [3], 1150 nM.
As for `COC(=O)C1C2CCC(CC1c1cccc(F)c1)N2` (centres undefined), the Ki worked out at 26.8 nM in experiment [1] and 4 nM in experiment [4]. For the same compound, the IC50 in experiment [2] was determined as 2.36 nM; in experiment [3] it was 110 nM; in experiment [5] it was 9.7 nM.
The like results for `COC(=O)C1C2CCC(CC1c1ccc(F)c(C)c1)N2` (centres undefined) were, in that order, 17.1 nM, 2.12 nM, 9.38 nM, 69.8 nM and 4.23 nM.
The like results for `COC(=O)C1C2CCC(CC1c1ccc(C)c(F)c1)N2` (centres undefined) were, in that order, 23.8 nM, 0.43 nM, 9 nM, 97.4 nM and 0.86 nM.
The like results for `COC(=O)C1C2CCC(CC1c1ccc(F)c(F)c1)N2` (centres undefined) were, in that order, 55.3 nM, 2.6 nM, 5.61 nM, 226 nM and 6.3 nM.
For the compound `COC(=O)C1C2CCC(CC1c1cc(F)cc(F)c1)N2` (centres undefined), the Ki in experiment [1] is 13.7 nM; in experiment [4] it was 2.05 nM. For the same compound, the values for the IC50 in experiment [2], in experiment [3] and in experiment [5] were 2.35 nM, 55.8 nM and 4.1 nM, respectively.
